# Screening results deposited in PubChem BioAssay by The Scripps Research Institute Molecular Screening Center.
# PLCg1 inh: PLC-gamma1 (human) inhibition, primary screen | P19174 | purified PLC-gamma1, fluorogenic substrate, fluorescence | inhibition, % at 12.2 µM | 370,000 tested, 0.84% active; in the data active means inhibition above about 9.5%
# PLC-beta3 inh: blocks human PLC-beta3 enzyme activity. Purified PLC-beta3, fluorogenic substrate, fluorescence. inhibition, % at 12.2 µM. 370,000 tested, 0.18% active. AID 720704; in the data active means inhibition above about 11%
# HGIII-sPLA2 inh: Inhibits HGIII-sPLA2 liposome hydrolysis, primary screen | Q9NZ20 | QFRET BODIPY PC-A2 liposome hydrolysis, fluorescence | inhibition, % at 12.2 µM | 370,000 tested, 0.56% active;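 active means inhibition above mean plus 3 SD of compounds lying within the high and low control bounds, cut at about 19% in these data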
# Tb MetRS inh: Trypanosoma brucei MetRS inhibition; 360,000 tested, 0.4% active; AID 624268; inhibition, % at 11.9 µM; purified T. brucei MetRS, ATP depletion, Kinase-Glo luminescence;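 active means inhibition above a per-plate cutoff of the control wells' mean inhibition plus 3 SD, cut at about 5.5% in these data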
#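 technique = Kinase-Glo luminescence, ATP depletion format | system = purified MetRS (methionyl-tRNA synthetase) enzyme from Trypanosoma brucei | timing = 15 min preincubation, 2 h reaction, all 25 °C | evaluation = percent inhibition versus plate control medians | dosing = single dose, 11.9 µM final nominal, 0.9% final DMSO | also added = substrates ATP, L-methionine and bulk Escherichia coli tRNA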
# sPLA2 confirm: human GIII-sPLA2 inhibition, confirmation; shares compounds with HGIII-sPLA2 inh; recombinant hGIII-sPLA2, BODIPY PC-A2 QFRET fluorescence; inhibition, % at 12.2 µM; 2,000 tested, 34% active; AID 743280;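 active means mean inhibition across triplicates above the hit cutoff set in the earlier primary screen, cut at about 19% in these data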
# BODIPY interf: 535nm fluorescence interference, HGIII-sPLA2 counter-screen; shares compounds with HGIII-sPLA2 inh; BODIPY FL product fluorescence interference, QFRET; inhibition, % at 12.2 µM; 2,000 tested, 8.5% active;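 active means average inhibition above the solvent-only control mean plus 3 SD, cut at about 6% in these data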
# 535nm interf DR: counter-screen for HGIII-sPLA2 inhibitors: 535nm fluorescence interference, dose response; shares compounds with HGIII-sPLA2 inh; BODIPY FL product fluorescence interference, cell-free; IC50, µM; 240 tested, under 10 active; AID 743455;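 active means IC50 at or below 10 µM; inactive means IC50 above 10 µM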
# Hits are given with their value; n = inactive; x = not tested or not shown; ! = repeats disagree. Most compounds without a hit are left out; they make up all but 1.9% or so of the library.
SMILES,PLCg1 inh,PLC-beta3 inh,HGIII-sPLA2 inh,Tb MetRS inh,sPLA2 confirm,BODIPY interf,others
S=C(NCc1ccco1)Nc1ccc(Br)cn1,n,n,n,n,x,x,
COC(=O)[C@@H]1C(c2c(OC)cc(OC)cc2OC)=NO[C@H]1C(=O)OC,n,n,20,n,n,n,
O=C1NC(=S)N(C(=O)c2ccc(F)cc2)/C1=C/c1cccnc1,n,n,20,n,n,n,
COc1ccc2oc(C(=O)Nc3nc(-c4ccccn4)cs3)c(C)c2c1,n,n,22,n,25,n,
OC1COC(c2ccccc2)OC1C1OC(c2ccccc2)OCC1O (stereo not given),n,n,n,n,x,x,
CCc1cc(C(=O)NNC(=O)CCN2CCN(c3ccccc3)CC2)sc1C,n,n,n,n,x,x,
C=CCN1[C@H](C#N)[C@@H](c2ccc(C#Cc3cccnc3)cc2)[C@H]1CO,n,n,n,x,x,x,
O=C(C1=C[C@H](c2csc3ccccc23)C[C@H](OCCCCO)O1)N1CCN(Cc2ccc3c(c2)OCO3)CC1,n,n,n,n,x,x,
COC(=O)[C@]12C[C@H](CC(=O)NCC34CC5CC(CC(C5)C3)C4)C(=O)N(CCc3ccc(OC)c(OC)c3)C1=C[C@H](C(C)(C)C)O[C@@H]2C,n,n,n,x,x,x,
Cc1cccc(/N=C2/NC(=O)C(Cc3ccccc3)S2)n1 (stereo not given),n,n,n,n,x,x,
O=C(NC(=S)NNC(=O)c1ccccc1O)c1ccc(F)cc1,n,n,35,n,31,n,
C/C(=N/NC(=O)CN(c1ccccc1)S(=O)(=O)c1ccccc1)c1ccccc1O,n,n,24,n,n,n,
CC(C)C1N=C(NC(=O)OCc2ccccc2)NC1=O (stereo not given) (tested in a mixture with another compound),n,n,n,x,x,x,
Cc1ccc(CN2CCCCC(NC(=O)c3ccccc3)C2=O)cc1 (stereo not given),n,n,n,x,x,x,
CCN(CCNC(=O)[C@H]1C=C(OC)C(=O)C[C@H](c2ccccc2)[C@H]1C)C(C)=O,n,n,n,x,x,x,
Cc1ccc(N2CN(Cc3ccco3)CNC2=S)c(C)c1,n,n,25.3,n,n,n,
CN1c2ccc([N+](=O)[O-])cc2N(C)C1(C)c1ccccc1 (stereo not given),n,n,25,n,44,8.0,
Cc1ccc(CNC(=O)C2CCCN(c3nc4ccccc4o3)C2)cc1 (stereo not given),n,n,19,n,n,n,
Cc1cc2nc(/N=C(\N)NC(=O)N3c4ccccc4Sc4ccccc43)nc(C)c2cc1C,n,n,21,n,n,n,
Oc1ccc(/C=N/N2CCN(c3ccccn3)CC2)cc1,n,n,n,n,x,x,
CCC1CCCCN1C(=S)NCc1ccccc1 (stereo not given),n,n,24,n,n,n,
O=[N+]([O-])c1cc2c(c([N+](=O)[O-])c1)Nc1ccccc1O2,n,n,21,n,45,12,
O=C(CCCn1c(=S)[nH]c2ccccc2c1=O)NC1CCCCC1,n,n,n,n,x,x,
COc1ccc(NC(=O)c2ccc(NC(=O)C(C)C)cc2)c([N+](=O)[O-])c1,n,n,20,n,n,n,
CC1CCCCC1NC(=O)CSC1=Nc2ccccc2C2CC=NN12 (stereo not given),n,n,20,n,n,n,
SMILES,PLCg1 inh,PLC-beta3 inh,HGIII-sPLA2 inh,Tb MetRS inh,sPLA2 confirm,BODIPY interf,others
O=C(N[C@H](C(=O)N1CCC[C@H]1C(=O)NC1CCCC1)c1ccccc1)c1ccc(Cl)c(Cl)c1,n,n,n,x,x,x,
O=C(c1ccccc1)c1ccc(-c2ccc(O)cc2)cc1,n,n,n,n,x,x,
O=C(CN1N=C(C(F)(F)F)CC1(O)c1ccc([N+](=O)[O-])cc1)c1ccccc1 (stereo not given),n,n,n,n,x,x,
O=S(=O)(CC1NCCc2ccccc21)NCc1ccc(F)cc1 (stereo not given),n,n,n,x,x,x,
COCCn1c(=NC(=O)c2ccc(S(=O)(=O)N3CCCc4ccccc43)cc2)sc2cc(S(C)(=O)=O)ccc21,n,n,20,n,n,n,
N#CCC[C@H]1CC[C@]2(CCCN(S(=O)(=O)c3ccccc3)C2)O1,n,n,19.5,x,n,n,
COc1ccccc1CCNC(=O)c1cc(-c2ccccn2)nc2ccccc12,n,n,20,n,n,n,
CC(=O)Nc1ccc(NC(=S)NC(=O)c2ccc([N+](=O)[O-])cc2)cc1,n,n,24,n,n,n,
CCn1cc(C2C3=C(CC(C)(C)CC3=O)N(c3ccc(C)cc3)C3=C2C(=O)CC(C)(C)C3)c(C)n1,n,n,20,n,n,n,
Cc1ccc(OCc2nnc(SCC(=O)c3ccc(-c4ccccc4)cc3)n2Cc2ccco2)cc1,n,n,n,x,x,x,
COC(=O)C1CC(c2c(OC)cc(OC)cc2OC)=NO1 (stereo not given),n,n,n,n,x,x,
NCc1ccc(OCCCN2CCC(C(O)(C3=CCCC3)c3ccccc3)CC2)cc1 (stereo not given),n,n,n,x,x,x,
COc1cccc(-c2csc(N3CCN(C(=S)Nc4ccc(Cl)cc4)CC3)n2)c1,n,n,n,n,x,x,
O=C(O)c1[nH]c2ccccc2c1C(c1ccccc1)c1c(C(=O)O)[nH]c2ccccc12,n,n,n,n,x,x,
NCCOc1ccc(C23CC4CC(CC(C4)C2)C3)cc1,n,n,31,n,n,n,
Cc1ccc(C(=O)NC(=S)NNC(=O)c2ccccc2[N+](=O)[O-])cc1,n,n,n,n,x,x,
CCOC(=O)NC(NC(=S)Nc1ccc(OC)cc1)C(Cl)(Cl)Cl (stereo not given),n,n,n,n,x,x,
O=C(OC12CCCN(C1)/C(=C/c1ccncc1)C2)C1CCCCC1 (stereo not given),n,n,n,x,x,x,
COc1ccc(S[C@]2(C(=O)N3CCOCC3)CC(=O)N(C(=O)CCc3ccccc3)[C@@H]2c2ccc(OC)cc2)cc1,n,n,n,x,x,x,
COc1ccc(C(=O)NNC(=O)COc2ccc(Cl)cc2)c(OC)c1,n,n,25,n,n,n,
Cc1[nH]c(N=Nc2ccccc2)nc1N=Nc1ccccc1,n,n,24.9,n,n,9.0,
Cc1nnsc1C(=O)N/N=C/c1ccc2ccccc2c1O,n,n,38,n,21,n,
CN1CCC[C@@H]1CCNC(=O)c1cccc2c1C(=O)c1ccc(N3CCCC3)cc1S2(=O)=O,n,n,78,n,n,n,
CCOc1ccc(NC(=O)/C=C/c2ccccc2)c([N+](=O)[O-])c1,n,n,n,n,x,x,
O=C(Nc1nc2ccccc2[nH]1)c1ccc(F)c(S(=O)(=O)N2CCOCC2)c1,n,n,21,n,n,n,
SMILES,PLCg1 inh,PLC-beta3 inh,HGIII-sPLA2 inh,Tb MetRS inh,sPLA2 confirm,BODIPY interf,others
CC(=O)Nc1sc(N/N=C\c2cccc(Cl)c2)nc1-c1cccs1,n,n,25,n,35,14,
c1ccc(-c2cnnc(SCc3cn4cccnc4n3)n2)cc1,n,n,n,n,x,x,
Fc1ccc(-n2c(-c3ccc4c(c3)OCO4)n[nH]c2=S)cc1Cl,n,n,23,n,34,n,535nm interf DR=n
O=C1CN(C(=O)c2ccccc2Cl)c2ccccc2N1,n,n,21,n,n,n,
Cc1ccccc1CN1CCCCC(NC(=O)c2ccccc2C(F)(F)F)C1=O (stereo not given),n,n,n,x,x,x,
COC(=O)CCCn1cc(CN2CC=CS2(=O)=O)nn1,n,n,n,x,x,x,
O=C(Nc1ccc(Nc2ccccc2)cc1)c1cc([N+](=O)[O-])ccc1Cl,n,n,n,n,x,x,
Cc1ccccc1CSCC(=O)NNC(=S)NCC1CCCO1 (stereo not given),n,n,23.9,n,n,n,
